ChEMBL document CHEMBL5352501, “Catalytic Degraders Effectively Address Kinase Site Mutations in EML4-ALK Oncogenic Fusions” (J Med Chem, 2023)
Values after ≈ are worked out from the molar mass of the structure shown. Active and inactive are the calls of the source. The rule behind the calls is not given here.

Key:
BaF3 [1] = assay type: functional; details: Mus musculus, time 72 hrs, read-out: pGI50 (converted)
BaF3 [2] = experiment: Antiproliferative activity against mouse Ba/F3 cells stably expressing HiBiT-tagged EML4-ALK variant 3 G1202R mutant assessed as cell growth inhibition incubated for 72 hrs by CellTiter-Glo assay; assay type: functional
Procedure, shortened: (§1)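 Ba/F3 cells stably expressing HiBiT-tagged EML4-ALK v3 (wild type or the named kinase-site mutant) were treated with compound for 72 h. Growth inhibition was reported as log GI50.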

Mus musculus [3] = assay type: functional, organism-based; details: BALB/c, BaF3, dose 10.0 mg/kg, route po, time 14.0 day
Mus musculus [4] = assay type: functional, organism-based; details: BALB/c, BaF3, dose 10.0 mg/kg, route po, time 14.0 day; remark: listed apart in the source
BaF3 [5] = experiment: Antiproliferative activity against mouse Ba/F3 cells stably expressing HiBiT-tagged wild type EML4-ALK variant 3 assessed as cell growth inhibition incubated for 72 hrs by CellTiter-Glo assay; assay type: functional; procedure, shortened: as §1
BaF3 [6] = experiment: Antiproliferative activity against mouse Ba/F3 cells stably expressing HiBiT-tagged EML4-ALK variant 3 C1156Y mutant assessed as cell growth inhibition incubated for 72 hrs by CellTiter-Glo assay; assay type: functional; procedure, shortened: as §1
BaF3 [7] = assay type: functional; details: Mus musculus, dose 10.0 mg/kg, route po, time 14.0 day
BaF3 [8] = assay type: functional; details: Mus musculus, time 72 hrs
[9] = Microsomal stability in human liver microsomes assessed as intrinsic clearance at 1 uM and measured upto 60 mins in presence of NADPH by LC-MS/MSC analysis; assay type: ADME, Microsome; details: read-out: CLH
Erythrocyte [10] = experiment: Hemolytic activity in mouse RBC assessed as hemolysis incubated for 45 mins by absorbance based microplate reader analysis; assay type: toxicity, cell-based; details: 0.75 h
Erythrocyte [11] = experiment: Hemolytic activity in human RBC assessed as hemolysis incubated for 45 mins by absorbance based microplate reader analysis; assay type: toxicity, cell-based; details: 0.75 h
[12] = Solubility of the compound in FeSSIF at pH 5.0 incubated for 24 hrs under shaking condition by UPLC-UV/HPLC-UV analysis; assay type: physicochemical
[13] = Oral bioavailability in C57BL/J6 mouse at 10 mg/kg and measured upto 24 hrs by LC-MS/MS analysis; assay type: ADME, organism-based; details: in vivo
Procedure, shortened: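 Mouse PK was run with both oral and intravenous dosing, with 10 mg/kg as the study dose. Oral bioavailability was derived from comparing the two routes.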

Row | SMILES | GI50 (BaF3 [1]) | GI50 (BaF3 [2]) | GI50 (BaF3 [5]) | GI50 (BaF3 [6]) | GI50 (BaF3 [8]) | microsomal CLint at 1 µM [9] | further results
1 | C[C@H]1Oc2cc(cnc2N)-c2c(nn(C)c2C#N)CN(C)C(=O)c2ccc(F)cc21 [LORLATINIB] | 501 nM | 100 nM | 3.16 nM | 39.8 nM | 50.1 nM | – | Activity (Mus musculus [3]): Active; Activity (Mus musculus [4]): Active; Activity (BaF3 [7]): inactive
2 | COc1cc(C2CCN(CC3CN(c4ccc5c(c4)CN(C4CCC(=O)NC4=O)C5=O)C3)CC2)c(C)cc1Nc1ncc(Cl)c(Nc2ccccc2S(=O)(=O)C(C)C)n1 (stereo not drawn) | – | – | – | – | – | 25.2 µL/min/mg | –
3 | COc1cc(N2CCC(N3CCN(C)CC3)CC2)ccc1Nc1ncc(Cl)c(Nc2ccccc2P(C)(C)=O)n1 [BRIGATINIB] | 200 nM | 251 nM | 12.6 nM | 39.8 nM | 39.8 nM | – | –
4 | COc1cc(C2CCN(CCCCCC#Cc3cccc4c3CN(C3CCC(=O)NC3=O)C4=O)CC2)c(C)cc1Nc1ncc(Cl)c(Nc2ccccc2S(=O)(=O)C(C)C)n1 (stereo not drawn) | – | – | – | – | – | 5.4 µL/min/mg | Activity (Erythrocyte [10]): Toxic; Activity (Erythrocyte [11]): Toxic
5 | COc1cc(CCNCCCCCC#Cc2cccc3c2CN(C2CCC(=O)NC2=O)C3=O)c(C)cc1Nc1ncc(Cl)c(Nc2ccccc2S(=O)(=O)C(C)C)n1 (stereo not drawn) | – | – | – | – | – | 39 µL/min/mg | Activity (Erythrocyte [10]): Toxic; solubility thermodynamic at 24 h [12]: 686 µM (≈ 567 µg/mL); F [13]: 0.2%; Activity (Erythrocyte [11]): Toxic
6 | COc1cc(C2CCN(CC#Cc3ccc4c(c3)CN(C3CCC(=O)NC3=O)C4=O)CC2)c(C)cc1Nc1ncc(Cl)c(Nc2ccccc2S(=O)(=O)C(C)C)n1 (stereo not drawn) | – | – | – | – | – | 14.8 µL/min/mg | –
7 | COc1cc(C2CCN(CC3CN(c4ccc5c(c4)C(=O)N(C4CCC(=O)N(C)C4=O)C5=O)C3)CC2)c(C)cc1Nc1ncc(Cl)c(Nc2ccccc2S(=O)(=O)C(C)C)n1 (stereo not drawn) | 126 nM | 126 nM | 15.8 nM | 39.8 nM | 15.8 nM | – | –
